Measurements from article PMC3176992 (Molecular psychiatry, 2010).
Where a chain is given by its changes, count along the chain named. Entries after “also recorded” stand apart in the source; their conditions may differ. Peptide text beside a SMILES is read from it. * marks the point of attachment. Cbz = O=C(OCc1ccccc1)*

B1: DISC1 ΔTNIK: DISC1 with amino acids 329–350 deleted, expressed from plasmid (protein)
chain: MPGGGPQGAPAAAGGGGVSHRAGSRDCLPPAACFRRRRLARRPGYMRSSTGPGIGFLSPAVGTLFRFPGGVSGEESHHSESRARQCGLDSRGLLVRSPVSKSAAAPTVTSVRGTSAHFGIQLRGGTRLPDRLSWPCGPGSAGWQQEFAAMDSSETLDASWEAACSDGARRVRAAGSLPSAELSSNSCSPGCGPEVPPTPPGSHSAFTSSFSFIRLSLGSAGERGEAEGCPPSREAESHCQSPQEMGAKAASLDGPHEDPRCLSRPFSLLATRVSADLAQAARNSSRPERDMHSLPDMDPGSSSSLDPSLAGCGGDGSSGSGDAHSWDTISLRLKLQKLQEDAVENDDYDKAETLQQRLEDLEQEKISLHFQLPSRQPALSSFLGHLAAQVQAALRRGATQQASGDDTHTPLRMEPRLLEPTAQDSLHVSITRRDWLLQEKQQLQKEIEALQARMFVLEAKDQQLRREIEEQEQQLQWQGCDLTPLVGQLSLGQLQEVSKALQDTLASAGQIPFHAEPPETIRSLQERIKSLNLSLKEITTKVCMSEKFCSTLRKKVNDIETQLPALLEAKMHAISGNHFWTAKDLTEEIRSLTSEREGLEGLLSKLLVLSSRNVKKLGSVKEDYNRLRREVEHQETAYETSVKENTMKYMETLKNKLCSCKCPLLGKVWEADLEACRLLIQSLQLQEARGSLSVEDERQMDDLEGAAPPIPPRLHSEDKRKTPLKVLEEWKTHLIPSLHCAGGEQKEESYILSAELGEKCEDIGKKLLYLEDQLHTAIHSHDEDLIQSLRRELQMVKETLQAMILQLQPAKEAGEREAAASCMTAGVHEAQA
modifications: left off: Myc, end not stated, kept
B2: DISC1 AS1: DISC1 containing the mutation VLR336–338AAA, expressed from plasmid (protein)
chain: MPGGGPQGAPAAAGGGGVSHRAGSRDCLPPAACFRRRRLARRPGYMRSSTGPGIGFLSPAVGTLFRFPGGVSGEESHHSESRARQCGLDSRGLLVRSPVSKSAAAPTVTSVRGTSAHFGIQLRGGTRLPDRLSWPCGPGSAGWQQEFAAMDSSETLDASWEAACSDGARRVRAAGSLPSAELSSNSCSPGCGPEVPPTPPGSHSAFTSSFSFIRLSLGSAGERGEAEGCPPSREAESHCQSPQEMGAKAASLDGPHEDPRCLSRPFSLLATRVSADLAQAARNSSRPERDMHSLPDMDPGSSSSLDPSLAGCGGDGSSGSGDAHSWDTLLRKWEPAAADCLLRNRRQMEVISLRLKLQKLQEDAVENDDYDKAETLQQRLEDLEQEKISLHFQLPSRQPALSSFLGHLAAQVQAALRRGATQQASGDDTHTPLRMEPRLLEPTAQDSLHVSITRRDWLLQEKQQLQKEIEALQARMFVLEAKDQQLRREIEEQEQQLQWQGCDLTPLVGQLSLGQLQEVSKALQDTLASAGQIPFHAEPPETIRSLQERIKSLNLSLKEITTKVCMSEKFCSTLRKKVNDIETQLPALLEAKMHAISGNHFWTAKDLTEEIRSLTSEREGLEGLLSKLLVLSSRNVKKLGSVKEDYNRLRREVEHQETAYETSVKENTMKYMETLKNKLCSCKCPLLGKVWEADLEACRLLIQSLQLQEARGSLSVEDERQMDDLEGAAPPIPPRLHSEDKRKTPLKVLEEWKTHLIPSLHCAGGEQKEESYILSAELGEKCEDIGKKLLYLEDQLHTAIHSHDEDLIQSLRRELQMVKETLQAMILQLQPAKEAGEREAAASCMTAGVHEAQA
modifications: left off: Myc, end not stated, kept
B3: DISC1 WT: wild-type human DISC1 expressed from plasmid (protein)
chain: B2 chain with A336V, A337L, A338R
modifications: left off: Myc, end not stated, kept

Assays:
TNIK = TNIK level and phosphorylation in primary hippocampal neurons; type: cell-based, rat; details: 10 µM MG132 or 25 µg/ml leupeptin for 7 h, then 10 µM peptide 40 min; N=4
GluR1 = GluR1 level in primary hippocampal neurons; type: cell-based, rat; details: 10 µM MG132 or 25 µg/ml leupeptin for 7 h, then 10 µM peptide 40 min; N=4
PSD-95 = PSD-95 level in primary hippocampal neurons; type: cell-based, rat; details: 10 µM MG132 or 25 µg/ml leupeptin for 7 h, then 10 µM peptide 40 min; N=4
HA-TNIK = test: Co-immunoprecipitation of DISC1 with TNIK from HEK293 cells; type: binding, human; details: HA-TNIK and Myc-DISC1 construct coexpressed in HEK293 cells
Summary of the method: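 HEK293 cells in DMEM with 10% heat-inactivated FBS, seeded at 40–80% density and transfected 24 h later (Lipofectamine 2000). Lysed in co-IP buffer (50 mM Tris-Cl pH 7.5, 150 mM NaCl, 1 mM EDTA, 1% Triton X-100) with protease/phosphatase inhibitors, 30 min at 4 °C, then cleared at 12000 g. Protein G beads loaded with 1–3 µg antibody for 1 h, incubated with lysate 2 h to overnight at 4 °C, washed, and run on 4–12% Bis-Tris gels for western blot.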

TNIK in NIH3T3 cells = test: TNIK-induced cell rounding assay; type: cell-based; details: for inhibition of TNIK-induced cell rounding: NIH3T3 cells co-transfected with HA-TNIK WT and DISC1 construct
Summary of the method: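 NIH3T3 cells in DMEM with 10% heat-inactivated FBS, seeded at 40–80% density and co-transfected 24 h later (Lipofectamine 2000) with HA-tagged TNIK and Myc-tagged DISC1 constructs. Immunofluorescence staining with anti-HA/anti-Myc antibodies. Rounding was scored as cell length-to-breadth ratio measured from TNIK (HA) staining.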

Row | Molecule | dephosphorylation of TNIK at S769, with inhibitor pretreatment (TNIK) | DISCpep-WT-tat-induced loss of GluR1, with inhibitor pretreatment (GluR1) | DISCpep-WT-tat-induced loss of PSD-95, with inhibitor pretreatment (PSD-95) | inhibition of TNIK-induced cell rounding (TNIK in NIH3T3 cells) | also measured
1 | CC(=O)N[C@@H](CC(C)C)C(=O)N[C@@H](CC(C)C)C(=O)N[C@H](C=O)CCCNC(=N)N [leupeptin] | neither affected by MG132 or leupeptin | a reciprocal effect observed for GluR1; also recorded: rescued | not leupeptin |  | 
2 | CC(C)C[C@@H](C=O)NC(=O)[C@H](CC(C)C)NC(=O)[C@H](CC(C)C)NC(=O)OCc1ccccc1 [MG132] (Cbz-Leu-Leu-Leu-aldehyde) | neither affected by MG132 or leupeptin | a reciprocal effect observed for GluR1; also recorded: GluR1 degradation still occurred | blocked by MG132; also recorded: rescued |  | dephosphorylation of TNIK at S764, with inhibitor pretreatment (TNIK): not affected by MG132
3 | B1 |  |  |  |  | interaction with TNIK (co-IP) (HA-TNIK; listed as Myc-DISC1 ΔTNIK): abolition of interaction with TNIK
4 | B2 |  |  |  | could not inhibit TNIK in cell-based assays | interaction with TNIK (co-IP) (HA-TNIK; listed as Myc-DISC1 AS1): only showed a weak interaction with TNIK
5 | B3 |  |  |  | unable to induce cell rounding; also recorded: inhibits TNIK-induced cell rounding | length-to-breadth ratio of cells (TNIK in NIH3T3 cells; NIH3T3 cells, co-expressed with TNIK, versus empty vector, N>30): significantly increased the average length-to-breadth ratio of a cell; interaction with TNIK (co-IP) (HA-TNIK): co-immunoprecipitates with HA-TNIK
